ChEMBL document CHEMBL2177098, “Synthesis and evaluation of novel ¹⁸F labeled 2-pyridinylbenzoxazole and 2-pyridinylbenzothiazole derivatives as ligands for positron emission tomography (PET) imaging of β-amyloid plaques” (J Med Chem, 2012)

How the values were obtained:
[1] = test system: Intestine; assay: Drug uptake in ICR mouse intestine assessed per organ at 370 kBq/100 ul, iv at 30 mins by gamma-counting analysis; type: ADME, organism-based; conditions: in vivo, 0.5 h
Summary of the method: (§1)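 Male ICR mice (5 weeks, about 20 g) got 18F tracer in saline (370 KBq per 100 μL) via tail vein; n = 5 per time point, killed at 2, 10, 30, 60 min. Organs removed and γ-counted against diluted injectate; expressed as % injected dose per organ.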

[2] = test system: Intestine; assay: Drug uptake in ICR mouse intestine assessed per organ at 370 kBq/100 ul, iv at 10 mins by gamma-counting analysis; type: ADME, organism-based; conditions: in vivo; summary of the method: as §1
[3] = test system: Intestine; assay: Drug uptake in ICR mouse intestine assessed per organ at 370 kBq/100 ul, iv at 2 mins by gamma-counting analysis; type: ADME, organism-based; conditions: in vivo; summary of the method: as §1
[4] = test system: Stomach; assay: Drug uptake in ICR mouse stomach assessed per organ at 370 kBq/100 ul, iv at 30 mins by gamma-counting analysis; type: ADME, organism-based; conditions: in vivo, 0.5 h; summary of the method: as §1
[5] = test system: Stomach; assay: Drug uptake in ICR mouse stomach assessed per organ at 370 kBq/100 ul, iv at 10 mins by gamma-counting analysis; type: ADME, organism-based; conditions: in vivo; summary of the method: as §1
[6] = test system: Kidney; assay: Drug uptake in ICR mouse kidney at 370 kBq/100 ul, iv at 60 mins by gamma-counting analysis; type: ADME, organism-based; conditions: in vivo, 1 h
Summary of the method: (§2)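 Male ICR mice (5 weeks, about 20 g) got 18F tracer in saline (370 KBq per 100 μL) via tail vein; n = 5 per time point, killed at 2, 10, 30, 60 min. Organs weighed and γ-counted; percent dose per gram wet tissue from comparison with diluted injectate aliquots.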

[7] = test system: Kidney; assay: Drug uptake in ICR mouse kidney at 370 kBq/100 ul, iv at 30 mins by gamma-counting analysis; type: ADME, organism-based; conditions: in vivo, 0.5 h; summary of the method: as §2
[8] = test system: Lung; assay: Drug uptake in ICR mouse lung at 370 kBq/100 ul, iv at 60 mins by gamma-counting analysis; type: ADME, organism-based; conditions: in vivo, 1 h; summary of the method: as §2
[9] = test system: Kidney; assay: Drug uptake in ICR mouse kidney at 370 kBq/100 ul, iv at 2 mins by gamma-counting analysis; type: ADME, organism-based; conditions: in vivo; summary of the method: as §2
[10] = test system: Lung; assay: Drug uptake in ICR mouse lung at 370 kBq/100 ul, iv at 30 mins by gamma-counting analysis; type: ADME, organism-based; conditions: in vivo, 0.5 h; summary of the method: as §2
[11] = test system: Lung; assay: Drug uptake in ICR mouse lung at 370 kBq/100 ul, iv at 2 mins by gamma-counting analysis; type: ADME, organism-based; conditions: in vivo; summary of the method: as §2
[12] = test system: Spleen; assay: Drug uptake in ICR mouse spleen at 370 kBq/100 ul, iv at 2 mins by gamma-counting analysis; type: ADME, organism-based; conditions: in vivo; summary of the method: as §2
[13] = test system: Liver; assay: Drug uptake in ICR mouse liver at 370 kBq/100 ul, iv at 60 mins by gamma-counting analysis; type: ADME, organism-based; conditions: in vivo, 1 h; summary of the method: as §2
[14] = test system: Heart; assay: Drug uptake in ICR mouse heart at 370 kBq/100 ul, iv at 60 mins by gamma-counting analysis; type: ADME, organism-based; conditions: in vivo, 1 h; summary of the method: as §2
[15] = test system: Heart; assay: Drug uptake in ICR mouse heart at 370 kBq/100 ul, iv at 30 mins by gamma-counting analysis; type: ADME, organism-based; conditions: in vivo, 0.5 h; summary of the method: as §2
[16] = test system: Heart; assay: Drug uptake in ICR mouse heart at 370 kBq/100 ul, iv at 10 mins by gamma-counting analysis; type: ADME, organism-based; conditions: in vivo; summary of the method: as §2
[17] = test system: Brain; assay: Drug uptake in ICR mouse brain at 370 kBq/100 ul, iv at 60 mins by gamma-counting analysis; type: ADME, organism-based; conditions: in vivo, 1 h; summary of the method: as §2
[18] = test system: Brain; assay: Drug uptake in ICR mouse brain at 370 kBq/100 ul, iv at 30 mins by gamma-counting analysis; type: ADME, organism-based; conditions: in vivo, 0.5 h; summary of the method: as §2
[19] = test system: Brain; assay: Drug uptake in ICR mouse brain at 370 kBq/100 ul, iv at 10 mins by gamma-counting analysis; type: ADME, organism-based; conditions: in vivo; summary of the method: as §2
[20] = test system: Brain; assay: Drug uptake in ICR mouse brain at 370 kBq/100 ul, iv at 2 mins by gamma-counting analysis; type: ADME, organism-based; conditions: in vivo; summary of the method: as §2
[21] = test system: Blood; assay: Drug uptake in ICR mouse blood at 370 kBq/100 ul, iv at 30 mins by gamma-counting analysis; type: ADME, organism-based; conditions: in vivo, 0.5 h; summary of the method: as §2
[22] = test system: Blood; assay: Drug uptake in ICR mouse blood at 370 kBq/100 ul, iv at 2 mins by gamma-counting analysis; type: ADME, organism-based; conditions: in vivo; summary of the method: as §2
[23] = test system: Brain; assay: Drug uptake in healthy human brain at 370 KBq/100 ul after 1 hr by autoradiographic analysis; type: ADME, tissue-based; conditions: in vitro
[24] = Displacement of [125I]-IMPY from amyloid beta (1 to 42) fibrils after 2 hrs by gamma-counting analysis
Summary of the method: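 Competition binding with aggregated Aβ1-42 fibrils and [125I]IMPY (60000−100000 cpm/100 μL) in 0.05% BSA (1 mL total); inhibitors 10⁻⁴−10^−8.5 M in ethanol. Incubated 37 °C for 2 h, then GF/B vacuum filtration with PBS (0.02 M, pH 7.4) washes and γ counting. Three repeats; IC50 converted to Ki by Cheng−Prusoff.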

[25] = test system: Brain; assay: Drug uptake in wild type C57BL6 mouse brain at 370 KBq/100 ul after 1 hr by autoradiographic analysis; type: ADME, tissue-based; conditions: in vitro
Summary of the method: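 Paraffin brain sections from 12-month-old male control C57BL6 mice were deparaffinized through xylene and graded ethanol, then held in PBS (0.2 M, pH 7.4) for 30 min. They were incubated with the ¹⁸F tracer (370 KBq per 100 μL) for 1 h at room temperature. Sections were washed in 40% EtOH, rinsed with water for 1 min, dried, and exposed to a phosphor plate for 2 h. The same sections were then stained with thioflavin S.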

[26] = Metabolic stability in mouse plasma at 1.85 MBq after 60 mins by HPLC analysis; type: ADME, cell-free; conditions: read-out: Stability
Summary of the method: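 Purified tracer (1.85 MBq) was incubated with 100 μL mouse plasma at 37 °C for 2, 10, 30 and 60 min. Read-out was the percentage of activity remaining as intact tracer.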

[27] = n-Octanol-PBS buffer partition coefficient, log D of the compound at 1.5 MBq after 3 mins at pH 7.4; type: physicochemical
Summary of the method: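 The tracer was partitioned between n-octanol and PBS by vortexing for 3 min at room temperature, then centrifuged for 5 min at 3000 rpm. Samples of the octanol (50 μL) and aqueous (500 μL) layers were counted. log D is the log of the octanol/PBS counts-per-gram ratio. The octanol layer was repartitioned until values were consistent. Measured in triplicate and repeated three times.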

[28] = Chemical stability of the compound in saline solution after 6 hrs; type: physicochemical; conditions: buffer
Summary of the method: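 Tracer kept in saline solution at room temperature, and stability followed during storage for up to 6 h.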

[29] = test system: Brain; assay: Drug uptake in wild type C57BL6 mouse brain at 19.2 MBq, iv after 30 mins by autoradiographic analysis; type: ADME, organism-based; conditions: in vivo, 0.5 h
[30] = test system: Brain; assay: Ratio of drug uptake in brain at 2 mins to drug uptake in brain at 60 mins in ICR mouse at 370 KBq/100 ul, iv; type: ADME, organism-based; conditions: in vivo
Summary of the method: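 Normal male ICR mice (5 weeks, about 20 g) received the ¹⁸F tracer in saline (370 KBq per 100 μL) by tail-vein injection. Groups of n = 5 were killed at 2, 10, 30 and 60 min. Organs were removed, weighed and γ-counted against diluted aliquots of the injectate, giving % dose per gram. Stomach and intestine were expressed per organ. The brain ratio is 2 min/60 min uptake. Values are mean ± SD.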

[31] = test system: Bone; assay: Drug uptake in ICR mouse bone at 370 kBq/100 ul, iv at 10 mins by gamma-counting analysis; type: ADME, organism-based, Bone element; conditions: in vivo; summary of the method: as §2
[32] = test system: Intestine; assay: Drug uptake in ICR mouse intestine assessed per organ at 370 kBq/100 ul, iv at 60 mins by gamma-counting analysis; type: ADME, organism-based; conditions: in vivo, 1 h; summary of the method: as §1

Compound: CNc1ccc(-c2nc3cc(OCC[18F])ccc3o2)cn1
- Drug uptake [1]: 33.66 %ID
- Drug uptake [2]: 19.61 %ID
- Drug uptake [3]: 9.87 %ID
- Drug uptake [4]: 3.11 %ID
- Drug uptake [5]: 5.59 %ID
- Drug uptake [6]: 3.04 % ID/g
- Drug uptake [7]: 2.17 % ID/g
- Drug uptake [8]: 2.57 % ID/g
- Drug uptake [9]: 7.45 % ID/g
- Drug uptake [10]: 2.29 % ID/g
- Drug uptake [11]: 4.14 % ID/g
- Drug uptake [12]: 3.32 % ID/g
- Drug uptake [13]: 2.64 % ID/g
- Drug uptake [14]: 2.05 % ID/g
- Drug uptake [15]: 1.84 % ID/g
- Drug uptake [16]: 2.34 % ID/g
- Drug uptake [17]: 1.55 % ID/g
- Drug uptake [18]: 1.69 % ID/g
- Drug uptake [19]: 2.24 % ID/g
- Drug uptake [20]: 7.23 % ID/g
- Drug uptake [21]: 2.55 % ID/g
- Drug uptake [22]: 3.36 % ID/g
- Drug uptake [23]: Not Active
- Ki [24]: 8 nM
- Drug uptake [25]: Not Active
- remaining at 1 h, 1.85 MBq [26]: > 95%
- logD at 0.05 h [27]: 3.52
- Stability [28]: Stable
- Drug uptake [29]: Not Active
- Ratio [30]: 4.66
- Drug uptake [31]: 1.11 % ID/g
- Drug uptake [32]: 39.05 %ID
